According to ChEMBL document CHEMBL1144084, “Semisynthesis and cytotoxicity of styryl-lactone derivatives” (J Nat Prod, 1999):
In brackets after ≈: the same amount, converted by molar mass. Activity calls are given as the source filed them. No cut-off for these calls is given here.

How the values were obtained:
[1] = tested on: L1210; assay: Cytotoxicity against mouse L1210 cells after 48 hrs by MTT assay; format: functional, cell-based; conditions: L1210, 48 h
Procedure, shortened: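 Cells grown in RPMI 1640 with 10% fetal calf serum, 2 mM L-glutamine, penicillin/streptomycin and 10 mM Hepes (pH 7.4), exposed 48 h to graded drug concentrations. Read-out by microculture tetrazolium assay. IC50 is the concentration lowering optical density by 50% relative to untreated controls.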

[2] = tested on: L1210; assay: Cell cycle arrest in mouse L1210 cells by accumulation at G2M phase after 21 hrs relative to control; format: functional
Procedure, shortened: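 L-1210 cells incubated 21 h at 37 °C with various drug concentrations, fixed in 70% EtOH (v/v), washed, then stained 30 min at 20 °C in PBS with 100 µg/mL RNAse and 25 µg/mL propidium iodide. Value is percentage of cells accumulated in G2 + M phase after 21 h versus untreated control.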

## O=C1C=C[C@@H]2O[C@H](c3ccccc3)[C@@H](O)[C@@H]2O1 [ALTHOLACTONE]
[1]
  IC50: 2.9 µg/mL (≈ 12.5 µM)
[2]
  Activity: 35%

## O=C1C[C@@H](Cl)[C@@H]2O[C@H](c3ccccc3)[C@@H](O)[C@@H]2O1
[1]
  IC50: 3.7 µg/mL (≈ 13.8 µM)
[2]
  Activity: 35%

## O=C1C=C[C@@H]2O[C@H](c3ccc([N+](=O)[O-])cc3)[C@@H](O)[C@@H]2O1
[1]
  IC50: 3.2 µg/mL (≈ 11.5 µM)
[2]
  Activity: 35%

## CO[C@H]1[C@@H](O)[C@H](O)[C@@H](c2ccccc2)OC(=O)C[C@H]1OC
[1]
  IC50: 5.2 µg/mL (≈ 17.5 µM)
[2]
  Activity: inactive

## O=C1C=C[C@@H]2O[C@H](c3c([N+](=O)[O-])cccc3[N+](=O)[O-])[C@@H](O)[C@@H]2O1
[1]
  IC50: 5 µg/mL (≈ 15.5 µM)
[2]
  Activity: inactive
